APJ antag = antagonists of human APJ apelin receptor; inhibition, % at 20 µM; actives 0.32% (n = 330,000); AID 2521; CHO-K1 APJ beta-arrestin complementation, luminescence;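 active = inhibition above about 40% at 20 µM, limit read from the data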;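 also: cells challenged with 10 nM apelin-13 agonist together with compound; plate controls were apelin-13 plus DMSO wells for no effect and DMSO wells lacking apelin-13 for full effect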
APJ ag = agonists of human APJ apelin receptor; P35414; AID 2520; activation, % at 20 µM; CHO-K1 APJ PathHunter beta-arrestin, luminescence; 0% DMSO wells, 100% apelin; actives 0.11% (n = 330,000);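 active = activation more than six SD over the plate average, tested at 20 µM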;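 also: 0% = DMSO alone and 100% = apelin-13 at 10 nM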
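Incubation: overnight seeding, 90 min compound at 25 °C, 1 h detection; test system: PathHunter CHO-K1 APJ (AGTRL-1) beta-arrestin reporter cells; amount: 1000 cells/well; doses: one dose, 20 µM compound, 1% DMSO; measured by: beta-gal luminescence; measure: agonist-driven arrestin binding to APJ; benchmarks: negative DMSO alone, positive Apelin-13 at 10 nM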
CXCR6 block = inhibitors of human CXCR6 receptor; CHO-K1 PathHunter CXCR6 beta-arrestin, luminescence; inhibition, % at 20 µM; AID 602244; actives 0.36% (n = 360,000); in the data active = inhibition above about 34%, passing the limit was not always enough;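 also: antagonist mode with CXCL16 agonist at 10 nM final; 0% = 10 nM CXCL16 with DMSO and 100% = unstimulated wells without agonist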
CCR6 antagonist = antagonists of human CCR6 receptor | actives 0.49% (n = 340,000) | CHO-K1 CCR6 PathHunter beta-arrestin, luminescence, CCL20-stimulated | inhibition, % at 20 µM;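 active = compounds whose inhibition of the agonist-driven luminescence signal at 20 µM reaches about 50%, limit read from the data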;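 also: cells stimulated with CCL20 at 14 nM final; plate controls were DMSO with CCL20 for no effect and DMSO without agonist for full effect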
EBI2 block = blocks human EBI2 receptor beta-arrestin signaling. P32249. EBI2 beta-arrestin recruitment, luminescence, 7a,25-OHC stimulated. inhibition, % at 5 µM. actives 0.81% (n = 360,000). AID 651636; in the data active = inhibition above about 38%;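 also: enzyme fragment complementation signal reports receptor beta-arrestin coupling in cells; 0% = agonist plus DMSO wells and 100% = wells without agonist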
Beta2AR agonist = activates human beta-2 adrenergic receptor causing internalization | Am2.2-beta2AR cells, FAP receptor internalization, flow cytometry | response, % (test concentration not listed) | actives 0.43% (n = 340,000);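 active = response above a set limit, near 3 SD of response in nonfluorescent compounds, cut at about 42% in these data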
Target sequence (P07550 whole entry, looked up): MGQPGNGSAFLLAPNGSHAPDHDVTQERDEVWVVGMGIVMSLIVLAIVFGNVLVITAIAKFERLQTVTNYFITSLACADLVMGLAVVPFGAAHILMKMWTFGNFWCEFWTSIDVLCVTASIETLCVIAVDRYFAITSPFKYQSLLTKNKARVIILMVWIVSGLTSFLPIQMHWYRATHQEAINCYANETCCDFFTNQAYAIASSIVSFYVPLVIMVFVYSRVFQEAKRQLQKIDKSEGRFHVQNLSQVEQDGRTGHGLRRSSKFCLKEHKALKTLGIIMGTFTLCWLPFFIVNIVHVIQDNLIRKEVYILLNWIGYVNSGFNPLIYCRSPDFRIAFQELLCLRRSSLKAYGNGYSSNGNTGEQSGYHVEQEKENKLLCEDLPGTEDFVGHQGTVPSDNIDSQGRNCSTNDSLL
APJ antag conf = confirmation of human APJ apelin receptor antagonists | AID 2766 | inhibition, % at 20 µM | actives 66% (n = 950) | APJ beta-arrestin recruitment, luminescence, antagonist mode | shares compounds with APJ antag; in the data active = inhibition above about 50%
* = called active by the depositor. A selection: hits, their analogues and other compounds. The true share with any hit is near 1.8%.

C/C=C/c1ccc(OCCCCN(C)Cc2ccccc2)c(OC)c1 was read as APJ antag 51*, APJ ag -5, CXCR6 block 8, CCR6 antagonist 1, EBI2 block 0, Beta2AR agonist 3 and APJ antag conf 18.
For O=C(Nc1ccc(NC(=O)c2cccs2)cc1)c1cccs1 the results were APJ antag 1, APJ ag 2, CXCR6 block -6, CCR6 antagonist -11, EBI2 block -9 and Beta2AR agonist -10.
O=C(O)C(c1ccccc1)N1C(=O)/C(=C\c2ccc(O)c(O)c2)SC1=S (centres undefined) was read as APJ antag 45*, APJ ag -7, CXCR6 block 42*, CCR6 antagonist 53*, EBI2 block 10, Beta2AR agonist 6 and APJ antag conf 87*.
For COc1ccccc1Cc1c(-c2ccco2)nc2ccc(Br)cn12 the results were CXCR6 block 10 and EBI2 block 12.
CCCOc1cccc(C2C(C(=O)c3cc4ccccc4o3)=C(O)C(=O)N2c2cc(C)on2)c1 (centres undefined) was read as APJ antag 47*, APJ ag -4, CXCR6 block -2, CCR6 antagonist 5, EBI2 block -2, Beta2AR agonist 2 and APJ antag conf 35.
CC(C)CNC(=O)COc1ccc(Sc2ccc(OCC(=O)NCC(C)C)cc2)cc1 was read as APJ antag 3, APJ ag 2, CXCR6 block 2, CCR6 antagonist 8, EBI2 block 4 and Beta2AR agonist -2.
For O=[N+]([O-])c1ccc(S(=O)(=O)c2ccccc2)nc1 the results were APJ antag 43*, APJ ag 6, CXCR6 block 52*, CCR6 antagonist 71*, EBI2 block -13, Beta2AR agonist 30 and APJ antag conf 51*.
`CCC(=O)N1CCC2(CC1)Oc1ccc(Cl)cc1C(=O)C21CC(c2ccccc2)=NO1` (centres undefined) gave APJ antag -3, APJ ag 4, CXCR6 block 8, CCR6 antagonist 11, EBI2 block 13 and Beta2AR agonist 0.
For COc1ccc(CN(C)CC(O)COc2ccc(C(=O)c3ccccc3)cc2)c(OC)c1OC (centres undefined) the results were APJ antag 3, APJ ag 2, CXCR6 block 2, CCR6 antagonist 15, EBI2 block -2 and Beta2AR agonist 4.
Screening Cc1ccc(C(=O)COC(=O)CN2C(=O)C3C4CCC(C4)C3C2=O)cc1[N+](=O)[O-] (centres undefined) returned APJ antag 49*, APJ ag -1, CXCR6 block 14, CCR6 antagonist 50, EBI2 block -5, Beta2AR agonist -1 and APJ antag conf 35.
CCOc1cc([N+](=O)[O-])cc(/C=N/NC(=O)c2c(-c3ccccc3)noc2C)c1O was read as APJ antag 41*, APJ ag -11, CXCR6 block 14, CCR6 antagonist 27, EBI2 block 12, Beta2AR agonist 2 and APJ antag conf 25.
Screening CS(=O)(=O)c1ncc(Cl)c(C(=O)Nc2ccc(N3CCOCC3)cc2)n1 returned APJ antag 22, APJ ag 0, CXCR6 block 25, CCR6 antagonist 44, EBI2 block 2 and Beta2AR agonist 20.
For O=C(O)c1cc([N+](=O)[O-])cc2c1C=Cc1ccccc1O2 the results were APJ antag -6, APJ ag -3, CXCR6 block 2, CCR6 antagonist -9, EBI2 block 4 and Beta2AR agonist 9.
For C1=C(CCNCC2CC2)CCCC1 the results were APJ antag 41*, APJ ag 0, CXCR6 block 2, CCR6 antagonist -10, EBI2 block 0, Beta2AR agonist 0 and APJ antag conf 32.
For Cc1[nH]n(-c2ccccc2)c(=O)c1C(C[N+](=O)[O-])c1ccc(F)cc1 (centres undefined) the results were APJ antag 45*, APJ ag 1, CXCR6 block 11, CCR6 antagonist 16, EBI2 block -16, Beta2AR agonist -1 and APJ antag conf 16.
Oc1[nH]c2c(Cl)cc(Cl)cc2c1N=NC(=S)NCC1CCCO1 (centres undefined) was read as APJ antag 40*, APJ ag -1, CXCR6 block 36, CCR6 antagonist 58*, EBI2 block 29, Beta2AR agonist 6 and APJ antag conf 64*.
COC(=O)[C@@H](Cc1c[nH]c2ccccc12)NC(=O)c1ccc2c(c1)OCO2 was read as APJ antag -14, APJ ag -5, CXCR6 block -6, CCR6 antagonist 0, EBI2 block 2 and Beta2AR agonist 9.
Cc1c(C(=O)N2CCc3ccccc3C2)oc2ccccc12 was read as APJ antag 24, APJ ag -5, CXCR6 block -3, CCR6 antagonist 8, EBI2 block -5 and Beta2AR agonist -6.
Screening NC(=O)CC(NC(=O)Cc1ccc(Cl)cc1)c1ccc(NC2CC3CCC2C3)c([N+](=O)[O-])c1 (centres undefined) returned APJ antag 5, APJ ag -4, CXCR6 block -2, CCR6 antagonist 15, EBI2 block -9 and Beta2AR agonist -9.
For Clc1ccc(-c2csc3ncnc(Cl)c23)cc1 the results were APJ antag -2, APJ ag -3, CXCR6 block 4, CCR6 antagonist 12, EBI2 block 9 and Beta2AR agonist 4.
Screening COC(=O)C1NN=C(C(=O)c2ccc(Cl)cc2)C1c1ccc(OC)cc1 (centres undefined) returned APJ antag 65*, APJ ag -10, CXCR6 block 27, CCR6 antagonist 58*, EBI2 block 12, Beta2AR agonist -3 and APJ antag conf 81*.
Cc1cc(N2O[C@H]3C=C[C@@H]2C3)no1 was read as CXCR6 block -5, CCR6 antagonist 21, EBI2 block -9 and Beta2AR agonist -2.
`CCN1/C(=C/C=C/c2sc3ccccc3[n+]2CC)Sc2ccccc21` gave APJ antag 49*, APJ ag 6, CXCR6 block 19, CCR6 antagonist 38, EBI2 block 2, Beta2AR agonist -13 and APJ antag conf 121*.
Screening Cc1ccccc1-n1c(Cn2c(=O)sc3ccccc32)nnc1SCC(=O)N1CCOCC1 returned APJ antag 52*, APJ ag 0, CXCR6 block -2, CCR6 antagonist 5, EBI2 block 5, Beta2AR agonist -1 and APJ antag conf 19.
`COc1ccc(CC(N)c2csc(Nc3ccc(C(=O)c4ccccc4)cc3)n2)cc1` (centres undefined) gave CXCR6 block -10 and EBI2 block -4.
O=C(NC(O)C(=O)c1cccs1)c1cccnc1 (centres undefined) was read as APJ antag 50*, APJ ag -7, CXCR6 block 7, CCR6 antagonist 25, EBI2 block 10, Beta2AR agonist 1 and APJ antag conf 31.
For COc1cccc(-c2cnc(C(O)c3ccc(Cl)cc3C)[nH]2)c1 (centres undefined) the results were CXCR6 block 2 and EBI2 block -2.

Bioassay records as filed in PubChem BioAssay.
